Assay [1] concerns Staphylococcus aureus. The assay is described as follows: Antimicrobial activity against methicillin sensitive Staphylococcus aureus ATCC 25923 after 24 hrs by broth microdilution method. Type of assay: functional. A digest of the protocol:
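Overnight culture diluted 1:100 in trypticase soy broth with 0.5% D-glucose and 3% NaCl, grown at 37 °C to OD600 0.4, then diluted 1:10. Compounds in DMSO diluted in medium, tested at a concentration series (3-6 wells per concentration); vancomycin positive control. Incubated 24 h at 37 °C; inhibition from OD600 change versus compound-free control wells.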

In assay [2] the test system is Staphylococcus aureus. The experiment in a line: Antimicrobial activity against cutaneous methicillin resistant Staphylococcus aureus isolate 105 expressing virulence gene system including PVL, ACME, bsaB and Agr genes after 24 hrs by broth microdilution method. In kind it is functional. The note with it: isolate 105, 24 h. A digest of the protocol:
(§1)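 Clinical S. aureus isolates, first recovered from patient specimens on 5% sheep blood agar, tested by CLSI broth microdilution in cation-adjusted Mueller-Hinton broth. Initial inoculum 10^6 cfu/mL. After overnight incubation at 37 °C, MIC was read as the lowest concentration preventing visible growth. Overnight starter cultures were grown in TSB from frozen glycerol stocks.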

Assay [3] relates to Staphylococcus aureus. The experiment in a line: Antimicrobial activity against cutaneous methicillin resistant Staphylococcus aureus isolate 106 expressing virulence gene system including PVL, ACME, bsaB and Agr genes after 24 hrs by broth microdilution method. In kind it is functional. The conditions noted are these: isolate 106, 24 h. A digest of the protocol:
as §1

The test system of assay [4] is Staphylococcus aureus. The experiment in a line: Antimicrobial activity against cutaneous methicillin resistant Staphylococcus aureus isolate 107 expressing virulence gene system including PVL, ACME, bsaB and Agr genes after 24 hrs by broth microdilution method. Type of assay: functional. The note with it: isolate 107, 24 h. In short, it runs like this: as §1
The subject of assay [5] is Staphylococcus aureus. The experiment in a line: Antimicrobial activity against cutaneous methicillin resistant Staphylococcus aureus isolate 108 expressing virulence gene system including PVL, bsaA and Agr genes after 24 hrs by broth microdilution method. The conditions noted are these: isolate 108, 24 h. In kind it is functional. A digest of the protocol:
as §1

For assay [6], the system named is Staphylococcus aureus. The experiment in a line: Antimicrobial activity against cutaneous methicillin resistant Staphylococcus aureus isolate 111 expressing virulence gene system including PVL, ACME, bsaB and Agr genes after 24 hrs by broth microdilution method. The note with it: isolate 111, 24 h. Type of assay: functional. A digest of the protocol:
as §1

The test system of assay [7] is Staphylococcus aureus. The experiment in a line: Antimicrobial activity against cutaneous methicillin resistant Staphylococcus aureus isolate 148 expressing virulence gene system including PVL, ACME, bsaB and Agr genes after 24 hrs by broth microdilution method. Type of assay: functional. The note with it: isolate 148, 24 h. In short, it runs like this:
as §1

Assay [8] relates to Staphylococcus aureus. The assay is described as follows: Antimicrobial activity against cutaneous methicillin resistant Staphylococcus aureus isolate 158 expressing virulence gene system including PVL, ACME, bsaB and Agr genes after 24 hrs by broth microdilution method. Type of assay: functional. The conditions noted are these: isolate 158, 24 h. A digest of the protocol:
as §1

Assay [9] relates to Staphylococcus aureus. The experiment in a line: Antimicrobial activity against cutaneous methicillin sensitive Staphylococcus aureus isolate 175 expressing virulence gene system including PVL, bsaB and Agr genes after 24 hrs by broth microdilution method. Type of assay: functional. The note with it: isolate 175, 24 h. A digest of the protocol:
as §1

The test system of assay [10] is Staphylococcus aureus. The experiment in a line: Antimicrobial activity against cutaneous methicillin resistant Staphylococcus aureus isolate 295 expressing virulence gene system bsaB and Agr genes after 24 hrs by broth microdilution method. Type of assay: functional. The note with it: isolate 295, 24 h. In short, it runs like this: as §1
Assay [11] deals with Staphylococcus aureus. The assay is described as follows: Antimicrobial activity against invasive methicillin resistant Staphylococcus aureus isolate 186 expressing virulence gene system including PVL, bsaA and Agr genes after 24 hrs by broth microdilution method. In kind it is functional. The note with it: isolate 186, 24 h. In short, it runs like this:
as §1

In assay [12] the test system is Staphylococcus aureus. The assay is described as follows: Antimicrobial activity against invasive methicillin resistant Staphylococcus aureus isolate 194 expressing virulence gene system including PVL, ACME, bsaB and Agr genes after 24 hrs by broth microdilution method. In kind it is functional. The conditions noted are these: isolate 194, 24 h. In short, it runs like this: as §1

The subject of assay [13] is Staphylococcus aureus. The experiment in a line: Antimicrobial activity against clinical isolates of Staphylococcus aureus after 24 hrs by broth microdilution method.
Assay [14] has as its system Staphylococcus aureus. The experiment in a line: Antimicrobial activity against cutaneous methicillin sensitive Staphylococcus aureus isolate 109 expressing virulence gene system including PVL, bsaB and Agr genes after 24 hrs by broth microdilution method. The note with it: isolate 109, 24 h.

Structures are written as SMILES. Converted amounts (≈) assume the structure as drawn. The source made the active and inactive calls. The calls are words filed in the database; no cut-off is given here.

In the assay with Staphylococcus aureus [1] (ATCC 25923, 24 h), `CC(C)=C1CC[C@@H](C)[C@@](C)(Cc2c[nH]c3ccccc23)[C@@H]1CCCO` registered an MIC of 19 µg/mL (≈ 56 µM).

With `C[C@@H]1CC[C@@H]2C(=CC[C@H](O)C2(C)C)[C@]1(C)Cc1c[nH]c2ccccc12` [POLYALTHENOL], the MIC with Staphylococcus aureus [2] was 1 µg/mL (≈ 2.96 µM); against Staphylococcus aureus [3], 2 µg/mL (≈ 5.93 µM); with Staphylococcus aureus [4] it was 1 µg/mL (≈ 2.96 µM); with Staphylococcus aureus [5] it was 2 µg/mL (≈ 5.93 µM); in the assay with Staphylococcus aureus [6], 2 µg/mL (≈ 5.93 µM); in the assay on Staphylococcus aureus [7], 2 µg/mL (≈ 5.93 µM). The MIC in the assay with Staphylococcus aureus [8] amounted to 4 µg/mL (≈ 11.9 µM); against Staphylococcus aureus [9], 4 µg/mL (≈ 11.9 µM); against Staphylococcus aureus [10], 4 µg/mL (≈ 11.9 µM); in the assay on Staphylococcus aureus [11], 4 µg/mL (≈ 11.9 µM); against Staphylococcus aureus [12], 2 µg/mL (≈ 5.93 µM); in the assay on Staphylococcus aureus [1] (ATCC 25923, 24 h), 4 µg/mL (≈ 11.9 µM). Besides, in the assay on Staphylococcus aureus [14], the MIC is 1 µg/mL (≈ 2.96 µM). Moreover, in the assay on Staphylococcus aureus [13], the MIC90 was 4 µg/mL (≈ 11.9 µM).

In the case of `COC(=O)CC[C@@H]1C(=C(C)C)CC[C@@H](C)[C@@]1(C)Cc1c[nH]c2ccccc12`, in the assay on Staphylococcus aureus [1], the MIC entry is “inactive”.

Consider `C[C@@H]1CCC2=C3[C@H](C[C@H](O)C2(C)C)c2[nH]c4ccccc4c2C[C@@]31C` [PENTACYCLINDOLE], for which the MIC in the assay on Staphylococcus aureus [2], against Staphylococcus aureus [3], in the assay on Staphylococcus aureus [4], in the assay on Staphylococcus aureus [5], against Staphylococcus aureus [6] and in the assay on Staphylococcus aureus [7] was 8 µg/mL (≈ 23.8 µM) each time. The MIC in the assay on Staphylococcus aureus [8] turned out to be 8 µg/mL (≈ 23.8 µM); against Staphylococcus aureus [9] it was 8 µg/mL (≈ 23.8 µM); in the assay on Staphylococcus aureus [11] it was 8 µg/mL (≈ 23.8 µM); in the assay with Staphylococcus aureus [1] (ATCC 25923, 24 h), 4 µg/mL (≈ 11.9 µM); against Staphylococcus aureus [14], 8 µg/mL (≈ 23.8 µM). This molecule also gave an MIC90 in the assay with Staphylococcus aureus [13] of 8 µg/mL (≈ 23.8 µM).

For the origin of these results see ChEMBL document CHEMBL1157131, “Antibiotic indole sesquiterpene alkaloid from Greenwayodendron suaveolens with a new natural product framework” (2010).
